The text below walks through data of ChEMBL document CHEMBL4840309, “Nanomolar inhibition of human OGA by 2-acetamido-2-deoxy-d-glucono-1,5-lactone semicarbazone derivatives” (Eur J Med Chem, 2021).

Assay [1] has as its target T1, Protein O-GlcNAcase (Homo sapiens, UniProt O60502).
T1 sequence (O60502 whole entry): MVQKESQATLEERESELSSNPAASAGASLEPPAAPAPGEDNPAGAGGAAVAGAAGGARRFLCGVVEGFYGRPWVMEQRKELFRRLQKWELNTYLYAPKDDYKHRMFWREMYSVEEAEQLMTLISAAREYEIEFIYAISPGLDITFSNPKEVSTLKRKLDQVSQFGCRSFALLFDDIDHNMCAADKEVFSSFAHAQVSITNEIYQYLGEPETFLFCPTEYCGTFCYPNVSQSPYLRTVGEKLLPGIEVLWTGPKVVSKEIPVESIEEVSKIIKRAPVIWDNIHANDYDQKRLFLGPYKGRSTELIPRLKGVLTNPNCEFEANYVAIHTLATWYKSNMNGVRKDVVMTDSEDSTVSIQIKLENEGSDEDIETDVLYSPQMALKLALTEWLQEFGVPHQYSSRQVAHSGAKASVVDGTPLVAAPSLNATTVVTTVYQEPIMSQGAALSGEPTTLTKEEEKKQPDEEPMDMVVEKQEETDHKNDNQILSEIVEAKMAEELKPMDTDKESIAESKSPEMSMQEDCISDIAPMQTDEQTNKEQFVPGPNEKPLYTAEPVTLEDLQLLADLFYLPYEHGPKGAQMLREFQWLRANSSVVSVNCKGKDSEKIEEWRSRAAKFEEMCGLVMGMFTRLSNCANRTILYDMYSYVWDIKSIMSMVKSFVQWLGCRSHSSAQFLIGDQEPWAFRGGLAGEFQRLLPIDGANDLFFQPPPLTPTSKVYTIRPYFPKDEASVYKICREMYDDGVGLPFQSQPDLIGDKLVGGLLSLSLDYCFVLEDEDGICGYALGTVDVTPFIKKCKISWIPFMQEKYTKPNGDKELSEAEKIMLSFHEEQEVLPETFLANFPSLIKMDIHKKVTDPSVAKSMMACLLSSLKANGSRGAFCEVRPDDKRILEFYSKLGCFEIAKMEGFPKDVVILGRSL
As to the kind of experiment: Competitive inhibition of N-terminal His-tagged human OGA using 4-Mu-GlcNAc as substrate assessed as inhibition constant by measuring liberation of […] preincubated with enzyme followed by substrate addition by Cornish-Bowden method. The essentials: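 Full-length long isoform of human OGA with an N-terminal His6 tag, expressed in E. coli Rosetta(DE3) and purified on Co2+ IMAC. 3 nM enzyme was pre-incubated at 37 °C with inhibitor (0–100 nM) in 50 mM potassium phosphate, pH 7.5. Reaction was started with 4-MU-GlcNAc at three levels. Fluorescence (ex 360, em 450) was read every 10 s for 10 min. Triplicates; Ki from Dixon plot; mode by Cornish-Bowden.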

Assay [2] concerns the target T2, HEXA/HEXB (Bos taurus, UniProt Q0V8R6+H7BWW2).
T2 sequence (Q0V8R6 whole entry): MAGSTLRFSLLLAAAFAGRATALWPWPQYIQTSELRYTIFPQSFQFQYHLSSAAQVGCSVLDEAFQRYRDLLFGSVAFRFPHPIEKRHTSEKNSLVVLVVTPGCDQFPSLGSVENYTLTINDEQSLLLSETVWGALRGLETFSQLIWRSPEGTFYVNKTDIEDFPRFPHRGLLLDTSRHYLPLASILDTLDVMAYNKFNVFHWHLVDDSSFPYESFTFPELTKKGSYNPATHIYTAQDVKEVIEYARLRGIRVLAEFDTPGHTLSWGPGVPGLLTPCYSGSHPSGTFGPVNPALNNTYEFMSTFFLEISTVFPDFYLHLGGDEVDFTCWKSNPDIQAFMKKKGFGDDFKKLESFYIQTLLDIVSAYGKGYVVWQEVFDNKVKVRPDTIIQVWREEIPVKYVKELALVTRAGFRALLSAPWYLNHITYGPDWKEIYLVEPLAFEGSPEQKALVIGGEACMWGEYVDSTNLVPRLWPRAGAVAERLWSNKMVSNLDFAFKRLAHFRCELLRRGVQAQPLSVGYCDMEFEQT
T2 sequence (H7BWW2 whole entry): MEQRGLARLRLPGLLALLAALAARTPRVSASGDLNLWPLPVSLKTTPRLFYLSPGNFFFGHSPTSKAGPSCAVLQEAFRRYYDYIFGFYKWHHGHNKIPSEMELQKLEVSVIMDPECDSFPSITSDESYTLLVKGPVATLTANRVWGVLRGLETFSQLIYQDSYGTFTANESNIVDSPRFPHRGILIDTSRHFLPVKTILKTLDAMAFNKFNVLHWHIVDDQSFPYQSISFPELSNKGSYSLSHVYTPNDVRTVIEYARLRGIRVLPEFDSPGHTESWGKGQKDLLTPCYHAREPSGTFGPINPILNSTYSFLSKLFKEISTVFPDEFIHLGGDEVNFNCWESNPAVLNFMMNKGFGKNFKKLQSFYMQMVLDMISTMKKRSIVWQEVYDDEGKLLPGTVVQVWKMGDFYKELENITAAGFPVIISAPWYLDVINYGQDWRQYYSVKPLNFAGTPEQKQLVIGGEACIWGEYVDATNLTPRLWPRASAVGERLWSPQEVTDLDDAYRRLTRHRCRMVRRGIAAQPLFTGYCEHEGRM
As to the kind of experiment: Competitive inhibition of cow HexA/HexB (unknown origin) using pNP-GlcNAc as substrate assessed as inhibition constant by measuring liberation of nitrophenol preincubated with enzyme followed by substrate addition by Dixon plot analysis. The format is protein.

Assay [3] deals with T1, Protein O-GlcNAcase. As to the kind of experiment: Competitive inhibition of N-terminal His-tagged human OGA using pNP-GlcNAc as chromogenic substrate assessed as inhibition constant by measuring liberation of nitrophenol preincubated with enzyme followed by substrate addition by Dixon plot analysis. In short, it runs like this: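 His6-tagged full-length human OGA (Rosetta(DE3), Co2+ IMAC), 33 nM. Pre-incubated with inhibitor at 37 °C in 50 mM potassium phosphate, pH 7.5, 1 ml. Started by adding pNP-GlcNAc at three concentrations. Release of p-nitrophenol followed continuously at 400 nm. Initial rates in triplicate; Ki by linear regression of Dixon plots; modality checked by Cornish-Bowden plots.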

The target of assay [4] is T1, Protein O-GlcNAcase. As to the kind of experiment: Inhibition of OGA (unknown origin) using pNP-O-GlcNAc as substrate assessed as inhibition constant incubated for 30 mins.
The target in assay [5] is T2, HEXA/HEXB. As to the kind of experiment: Inhibition of HexA/HexB (unknown origin). The format is protein assay, Homo sapiens.

For `CC(=O)N[C@H]1/C(=N/NC(=O)Nc2ccc3ccccc3c2)O[C@H](CO)[C@@H](O)[C@@H]1O`, the Ki worked out at 0.036 µM at Protein O-GlcNAcase [1] and 0.047 µM at HEXA/HEXB [2].
Regarding `CC(=O)N[C@H]1/C(=N/NC(=S)Nc2ccccc2)O[C@H](CO)[C@@H](O)[C@@H]1O`, the Ki was found to be 27 µM at Protein O-GlcNAcase [3] and 30 µM on HEXA/HEXB [2].
Take `CC(=O)N[C@H]1/C(=N/O)O[C@H](CO)[C@@H](O)[C@@H]1O`: the Ki at Protein O-GlcNAcase [4] stood at 1.6 µM.
As for `CC(=O)N[C@H]1/C(=N/NC(=O)Nc2ccccc2)O[C@H](CO)[C@@H](O)[C@@H]1O`, the results for the Ki at Protein O-GlcNAcase [3], on HEXA/HEXB [2] and at HEXA/HEXB [5] were 0.19 µM, 0.205 µM and 0.13 µM, respectively.
Consider `CC(=O)N[C@H]1/C(=N/NC(=O)Nc2cccc3ccccc23)O[C@H](CO)[C@@H](O)[C@@H]1O`, for which the values for the Ki at Protein O-GlcNAcase [3] and at HEXA/HEXB [2] were 0.506 µM and 0.154 µM, respectively.
Consider `CC(=O)N[C@H]1/C(=N/NC(=O)Nc2ccc(Cl)cc2)O[C@H](CO)[C@@H](O)[C@@H]1O`, for which the results for the inhibition constant (Ki) at Protein O-GlcNAcase [1] and at HEXA/HEXB [2] were 0.083 µM and 0.17 µM, respectively.
Regarding `CC(=O)N[C@H]1/C(=N/NC(=O)Nc2ccc(C(F)(F)F)cc2)O[C@H](CO)[C@@H](O)[C@@H]1O`, the inhibition constant (Ki) at Protein O-GlcNAcase [3] turned out to be 0.167 µM; at HEXA/HEXB [2] it was 0.125 µM.
For `CC(=O)N[C@H]1/C(=N/NC(=O)Nc2ccc(C)cc2)O[C@H](CO)[C@@H](O)[C@@H]1O` the same measures were 0.155 µM and 0.332 µM.
For `COc1ccc(NC(=O)N/N=C2\O[C@H](CO)[C@@H](O)[C@H](O)[C@H]2NC(C)=O)cc1`, the Ki on Protein O-GlcNAcase [3] was found to be 0.27 µM; on HEXA/HEXB [2] it was 0.413 µM.

What is called Ki is the dissociation constant of the complex between target and ligand, obtained from inhibition or displacement.
